The record followed here is ChEMBL document CHEMBL6071149, “Synthesis and photo-induced anticancer activity of new 2-phenylethenyl-1H-benzo[e]indole dyes” (Eur J Med Chem, 2024).

Activity calls are given as the source filed them. The rule behind the calls is not given here. Some results are limits rather than exact numbers.

Experiment [1] concerns G-361. In words: Cytotoxicity against human G361 cells under dark condition measured after 72 hrs by MTT assay. The format is functional, cell-based. The following applies: G-361, 72 h. In outline:
(§1)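 Cells grown in phenol red-free DMEM with 10 % FBS, penicillin/streptomycin, 37 °C, 5 % CO₂. Compound added 24 h after plating and incubated 4 h. Irradiated cells received 414 nm LED light at 20 mW/cm², 10 J/cm², then were incubated 20 h or 68 h more. Dark plates were run in parallel without irradiation. MTT was added for 4 h, formazan dissolved in 10 % SDS, absorbance read at 570 nm. EC50 ± SD.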
On the technique in general: Tetrazolium dyes change colour on reduction, which living cells bring about.

The test system of experiment [2] is G-361. In words: Cytotoxicity against human G361 cells pretreated for 4 hrs followed by light irradiation of 10 J/cm2 at 414 nm measured after 20 hrs by MTT assay. The format is functional, cell-based. The following applies: G-361, light or radiation study. In outline: as §1
A short description of experiment [3]: Cytotoxicity against ARN-8 cells-derived from human A375 cells pretreated for 4 hrs followed by light irradiation of 10 J/cm2 at 414 nm measured after 20 hrs by MTT assay. The format is functional, cell-based. Particulars: ARN-8 cell, light or radiation study. In outline: as §1
Experiment [4] is described as follows: Cytotoxicity against ARN-8 cells-derived from human A375 cells pretreated for 4 hrs followed by light irradiation of 10 J/cm2 at 414 nm measured after 68 hrs by MTT assay. The following applies: ARN-8 cell, light or radiation study. The format is functional, cell-based. In outline:
as §1

Experiment [5] in a line: Selectivity ratio of EC50 for human G361 cells under dark condition measured after 72 hrs by MTT assay to EC50 for human G361 cells pretreated for 4 hrs followed by light irradiation of 10 J/cm2 at 414 nm measured after 68 hrs by MTT assay. The format is functional. In outline: (§2)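 Ratio of dark EC50 to EC50 after 414 nm irradiation (10 J/cm²). MTT read-out; compound exposure 4 h before irradiation. Each dark value is paired with the matching post-irradiation incubation (20 h or 68 h).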

A short description of experiment [6]: Selectivity ratio of EC50 for human ARN-8 cells-derived from human A375 cells under dark condition measured after 72 hrs by MTT assay to EC50 for human ARN-8 cells-derived from human A375 cells pretreated for 4 hrs followed by light irradiation of 10 J/cm2 at 414 nm measured after 68 hrs by MTT assay. The format is functional, ARN-8 cell. A digest of the protocol: as §2

The subject of experiment [7] is G-361. Briefly: Induction of ROS production in human G361 cells upto 4 uM pretreated for 4 hrs followed by light irradiation of 5 to 10 J/cm2 measured immediately in presence of N-acetylcysteine by CM-H2DCFA probe based analysis. The format is functional, cell-based. In outline: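 Cells loaded next day with 5 µM CM-H₂DCFDA for 30 min, then placed in prewarmed PBS with 5 mM glucose. Compound exposure 4 h, followed by 414 nm irradiation at 5 or 10 J/cm²; dark samples run in parallel. Fluorescence read immediately at 492/530 nm. NAC (5 mM) pretreatment for 10 min gave negative controls. RFU normalised to untreated dark control.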

Experiment [8] has as its system G-361. Briefly: Induction of ROS production in human G361 cells assessed as increase in hydroxyl radical production upto 4 uM pretreated for 4 hrs followed by replacement of medium containing probe without compound for 30 mins and subsequent light irradiation of 5 to 10 J/cm2 measured immediately by DHR-123 probe based analysis. The format is functional, cell-based. In outline: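 Compound exposure 4 h, then medium replaced with PBS containing 5 µM DHR123 probe for 30 min. Probe removed, cells in PBS irradiated at 5 or 10 J/cm², dark samples in parallel. Fluorescence read immediately at 490/525 nm.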

Experiment [9] has as its system G-361. Briefly: Induction of apoptosis in human G361 cells assessed as increase in cleaved PARP-1 level upto 4 uM pretreated for 4 hrs followed by light irradiation of 10 J/cm2 at 414 nm measured after 20 hrs by Western blot analysis. The format is functional, cell-based. Particulars: time 24.0 hrs. In outline: (§3)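 Compound exposure 4 h, then 414 nm irradiation, then 20 h further incubation. Lysates made in RIPA buffer, separated by SDS-PAGE and blotted to nitrocellulose. Primary antibodies in TBS with 4 % BSA and 0.1 % Tween 20, incubated overnight. Peroxidase secondary antibody with chemiluminescent detection. GAPDH served as loading control.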
In general terms: In western blotting, separated proteins are transferred to a membrane and probed.

Experiment [10] has as its system G-361. In words: Induction of apoptosis in human G361 cells assessed as increase in cleaved pro-caspase-9 level upto 4 uM pretreated for 4 hrs followed by light irradiation of 10 J/cm2 at 414 nm measured after 20 hrs by Western blot analysis. The format is functional, cell-based. Particulars: time 24.0 hrs. A digest of the protocol: as §3
Experiment [11] has as its system G-361. Briefly: Induction of apoptosis in human G361 cells assessed as increase in cleaved BAX level upto 4 uM pretreated for 4 hrs followed by light irradiation of 10 J/cm2 at 414 nm measured after 20 hrs by Western blot analysis. The format is functional, cell-based. Particulars: time 24.0 hrs. A digest of the protocol: as §3
For experiment [12], the system named is ARN-8 cell. Briefly: Induction of apoptosis in human ARN-8 cells-derived from human A375 cells assessed as increase in cleaved pro-caspase-9 level upto 4 uM pretreated for 4 hrs followed by light irradiation of 10 J/cm2 at 414 nm measured after 20 hrs by Western blot analysis. Particulars: time 24.0 hrs. The format is functional, cell-based. A digest of the protocol:
as §3

Experiment [13] deals with ARN-8 cell. Briefly: Upregulation of Mcl-1 level in human ARN-8 cells-derived from human A375 cells upto 4 uM pretreated for 4 hrs followed by light irradiation of 10 J/cm2 at 414 nm measured after 20 hrs by Western blot analysis. The format is functional, cell-based. Particulars: time 24.0 hrs. In outline: as §3
Experiment [14] deals with G-361. In words: Induction of cell cycle arrest in human G361 cells assessed as increase in cell population at sub-G1 phase at 0.5 to 1 uM pretreated for 4 hrs followed by light irradiation of upto 10 J/cm2 at 414 nm measured after 20 hrs by flow cytometry. The format is functional, cell-based. The following applies: dose 0.5-1 µM, time 24.0 hrs. In outline: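 Compound exposure 4 h (0.5 or 1 µM), then irradiation at increasing blue-light doses, then 20 h further incubation. Cells stained with propidium iodide; DNA content measured by flow cytometry with a 488 nm laser. Cell-cycle and subG1 distributions analysed.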
Background: In flow cytometry, cells or beads pass a laser one at a time.

The test system of experiment [15] is G-361. In words: Induction of DNA fragmentation in human G361 cells at 0.5 uM by Comet assay. The format is functional, cell-based. In outline: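 G361 cells exposed at 0.5 µM and irradiated at indicated 414 nm doses. Cells trypsinized and embedded in 1 % LMP agarose on slides, lysed 1 h in buffer with 1 % Triton X. Cold electrophoresis solution for 40 min, then electrophoresis at 20 V, 350 mA for 20 min. Neutralised twice for 10 min, stained with SYBR Green 15 min. Percent DNA in comet head and tail scored.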

The subject of experiment [16] is ARN-8 cell. Briefly: Induction of cell cycle arrest in human ARN-8 cells-derived from human A375 cells transfected with p53-responsive beta-galactosidase assessed as increase in p53 activation upto 4 uM pretreated for 4 hrs followed by light irradiation of 10 J/cm2 at 414 nm measured after 20 hrs by fluorescence based assay. The format is functional. The following applies: time 24.0 hrs. In outline: (§4)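 ARN8 cells stably carrying the p53-responsive pRGΔfoslacZ reporter. Increasing compound concentrations for 4 h, then 414 nm irradiation at 2.5, 5, 7.5 or 10 J/cm², then 20 h further incubation. Cells lysed in 0.3 % Triton X-100. After 10 min, 4-methylumbelliferyl β-D-galactopyranoside added at a final 80 µM for 1 h. Fluorescence read at […].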

Experiment [17] relates to ARN-8 cell. In words: Downregulation of p53 level in human ARN-8 cells-derived from human A375 cells transfected with p53-responsive beta-galactosidase at higher concentration pretreated for 4 hrs followed by light irradiation of 10 J/cm2 at 414 nm measured after 20 hrs by fluorescence based assay. Particulars: time 24.0 hrs. The format is functional. In outline: as §4

In experiment [18] the test system is ARN-8 cell. Briefly: Downregulation of p53 level in human ARN-8 cells-derived from human A375 cells at higher concentration pretreated for 4 hrs followed by light irradiation of 10 J/cm2 at 414 nm measured after 20 hrs by fluorescence based assay. The format is functional. The following applies: time 24.0 hrs.

Broadly, the EC50 is the concentration giving half of the maximal effect. For `COc1ccc(/C=C/C2=Nc3ccc4ccccc4c3C2(C)C)cc1[N+](=O)[O-]`, the EC50 in the experiment with G-361 [1] amounted to 5600 nM; in the experiment with G-361 [2] it was 600 nM; in experiment [3], 500 nM; in experiment [4], 200 nM. In addition, the “Ratio EC50” value in experiment [5] and in experiment [6] was >28 in each case. Also, the outcome with G-361 [7] and in the experiment with G-361 [15] was inactive. In addition, the result with G-361 [8], in the experiment with G-361 [9], in the experiment with G-361 [10], in the experiment with G-361 [11], with ARN-8 cell [12] and in the experiment on ARN-8 cell [13] was Active. Moreover, the result with G-361 [14], in the experiment with ARN-8 cell [16], in the experiment with ARN-8 cell [17] and in the experiment with ARN-8 cell [18] was Active.
